Assay results published in ChEMBL document CHEMBL1158565, “Antagonism of 4-substituted 1,4-dihydropyridine-3,5-dicarboxylates toward voltage-dependent L-type Ca2+ channels Ca V 1.3 and Ca V 1.2” (Bioorg Med Chem, 2010).

Legend:
[1] = Selectivity ratio of antagonist activity at rat Cav1.3 to antagonist activity at rabbit Cav1.2 at 100 nM; assay type: functional
In short: (§1)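 Percent inhibition of Cav1.3 current was divided by that of Cav1.2 at the same concentration. Currents were from whole-cell patch clamp in transiently transfected tsA201 cells: Ba2+ bath, pH 7.4, steps from -60 mV, about 22 °C.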

[2] = target: Voltage-dependent L-type calcium channel subunit alpha-1D (Rattus norvegicus) (UniProt P27732); assay: Antagonist activity at rat Cav1.3 expressed in HEK293 cells assessed as inhibition of voltage pulse-induced calcium current at 100 nM by whole-cell patch-clamp recording
[3] = target: T1, Voltage-dependent L-type calcium channel subunit alpha-1C (Oryctolagus cuniculus, UniProt P15381); assay: Antagonist activity at rabbit Cav1.2 expressed in tsA201 cells assessed as inhibition of voltage pulse-induced calcium current at 100 nM by whole-cell patch-clamp recording
[4] = target: Voltage-dependent L-type calcium channel subunit alpha-1D (Rattus norvegicus) (UniProt P27732); assay: Antagonist activity at rat Cav1.3 expressed in HEK293 cells assessed as inhibition of voltage pulse-induced calcium current at 200 nM by FLIPR calcium 4 assay; assay type: functional, cell-based; details: in the assay text read “by whole-cell patch-clamp recording” for “by FLIPR calcium 4 assay”
In short: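 Whole-cell patch clamp on tsA201 cells transiently cotransfected with rabbit Cav1.2 α1C or rat Cav1.3 α1D, Cavβ3 and Cavα2δ-1 (1:1:1) plus GFP. GFP cells were recorded after replating at 48 h. Bath (mM): 110 NaCl, 1 MgCl2, 10 BaCl2, 10 HEPES, 10 glucose, 20 CsCl, pH 7.4. Compound was diluted from DMSO stock and perfused. Pulses ran from -60 mV to +10 or 0 mV with tetrodotoxin at about 22 °C. Read-out was percent current inhibition.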

[5] = Selectivity ratio of antagonist activity at rat Cav1.3 to antagonist activity at rabbit Cav1.2 at 200 nM; assay type: functional; in short: as §1
[6] = target: T1, Voltage-dependent L-type calcium channel subunit alpha-1C; assay: Antagonist activity at rabbit Cav1.2 expressed in tsA201 cells assessed as inhibition of voltage pulse-induced calcium current at 200 nM by whole-cell patch-clamp recording
[7] = target: Voltage-dependent L-type calcium channel subunit alpha-1D (Rattus norvegicus, UniProt P27732); assay: Antagonist activity at rat Cav1.3 expressed in HEK293 cells assessed as inhibition of voltage pulse-induced calcium current by FLIPR calcium 4 assay; assay type: functional, cell-based
In short: (§2)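 HEK293 lines stably expressing Cavβ3 and Cavα2δ-1 plus Cav1.2 α1C (rabbit) or Cav1.3 α1D (rat) were selected with zeocin/hygromycin. Calcium signals were read by FLIPR with Calcium 4 dye. IC50 came from 11-point dose-response curves. Signal percentage error (SD/mean) was 6.4% for Cav1.2 and 4.1% for Cav1.3 cells.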

[8] = target: T1, Voltage-dependent L-type calcium channel subunit alpha-1C; assay: Antagonist activity at rabbit Cav1.2 expressed in HEK293 cells assessed as inhibition of voltage pulse-induced calcium current by FLIPR calcium 4 assay; assay type: functional, cell-based; in short: as §2

T1 sequence (P15381 whole entry): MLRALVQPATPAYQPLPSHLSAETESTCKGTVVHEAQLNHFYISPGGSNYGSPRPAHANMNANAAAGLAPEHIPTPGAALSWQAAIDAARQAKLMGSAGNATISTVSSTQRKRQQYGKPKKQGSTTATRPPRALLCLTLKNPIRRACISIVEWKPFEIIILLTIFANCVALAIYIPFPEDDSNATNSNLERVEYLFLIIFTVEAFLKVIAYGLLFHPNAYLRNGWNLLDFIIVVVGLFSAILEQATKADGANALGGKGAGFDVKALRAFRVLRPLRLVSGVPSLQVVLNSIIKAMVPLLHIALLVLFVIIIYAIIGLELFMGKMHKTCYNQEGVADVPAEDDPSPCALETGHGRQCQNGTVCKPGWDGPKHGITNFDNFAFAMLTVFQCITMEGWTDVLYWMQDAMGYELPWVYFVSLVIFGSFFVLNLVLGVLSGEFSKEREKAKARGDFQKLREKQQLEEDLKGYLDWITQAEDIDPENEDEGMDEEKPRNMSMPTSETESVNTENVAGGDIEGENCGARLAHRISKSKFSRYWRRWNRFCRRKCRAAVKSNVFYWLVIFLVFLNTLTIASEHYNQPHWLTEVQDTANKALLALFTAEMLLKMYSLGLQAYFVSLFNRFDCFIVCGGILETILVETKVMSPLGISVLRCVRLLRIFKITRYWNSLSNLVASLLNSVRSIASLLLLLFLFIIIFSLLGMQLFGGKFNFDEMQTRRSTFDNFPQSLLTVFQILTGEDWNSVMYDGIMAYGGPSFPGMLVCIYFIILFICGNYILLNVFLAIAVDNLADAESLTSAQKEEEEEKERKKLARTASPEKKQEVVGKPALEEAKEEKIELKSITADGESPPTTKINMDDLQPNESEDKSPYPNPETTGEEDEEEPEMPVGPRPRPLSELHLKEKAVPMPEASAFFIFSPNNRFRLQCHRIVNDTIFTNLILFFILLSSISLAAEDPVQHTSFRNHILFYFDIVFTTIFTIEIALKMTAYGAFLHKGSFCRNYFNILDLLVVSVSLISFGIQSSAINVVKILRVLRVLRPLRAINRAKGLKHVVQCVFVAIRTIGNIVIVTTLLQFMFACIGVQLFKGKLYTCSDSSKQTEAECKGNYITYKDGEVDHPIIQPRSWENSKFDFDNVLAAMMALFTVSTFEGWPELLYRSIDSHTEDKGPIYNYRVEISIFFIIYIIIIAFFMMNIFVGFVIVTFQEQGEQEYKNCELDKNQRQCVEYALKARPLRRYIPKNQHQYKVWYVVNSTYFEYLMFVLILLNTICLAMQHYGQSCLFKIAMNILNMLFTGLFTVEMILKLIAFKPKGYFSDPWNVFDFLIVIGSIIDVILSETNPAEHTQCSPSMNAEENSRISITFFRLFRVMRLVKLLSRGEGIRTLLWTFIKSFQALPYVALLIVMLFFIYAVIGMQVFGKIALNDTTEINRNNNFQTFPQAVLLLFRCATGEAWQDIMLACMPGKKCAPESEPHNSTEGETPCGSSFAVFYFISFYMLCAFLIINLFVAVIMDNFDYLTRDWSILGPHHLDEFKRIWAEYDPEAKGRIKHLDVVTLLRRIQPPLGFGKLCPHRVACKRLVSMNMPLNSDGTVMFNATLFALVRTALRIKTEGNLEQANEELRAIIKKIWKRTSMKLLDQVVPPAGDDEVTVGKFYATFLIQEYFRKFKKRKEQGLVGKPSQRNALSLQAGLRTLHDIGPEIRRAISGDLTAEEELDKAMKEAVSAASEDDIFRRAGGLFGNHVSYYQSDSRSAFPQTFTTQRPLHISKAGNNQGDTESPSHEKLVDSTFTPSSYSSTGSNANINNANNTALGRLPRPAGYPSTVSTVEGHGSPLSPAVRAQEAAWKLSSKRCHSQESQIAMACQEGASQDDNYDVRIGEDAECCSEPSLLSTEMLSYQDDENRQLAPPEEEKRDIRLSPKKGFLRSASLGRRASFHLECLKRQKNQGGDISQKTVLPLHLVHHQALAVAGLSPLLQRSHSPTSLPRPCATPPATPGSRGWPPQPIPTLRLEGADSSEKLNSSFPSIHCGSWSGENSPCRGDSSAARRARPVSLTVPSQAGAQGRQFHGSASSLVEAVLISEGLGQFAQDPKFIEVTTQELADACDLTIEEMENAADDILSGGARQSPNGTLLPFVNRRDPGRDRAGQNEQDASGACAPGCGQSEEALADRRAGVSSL
Sequence of Voltage-dependent L-type calcium channel subunit alpha-1D (P27732 whole entry): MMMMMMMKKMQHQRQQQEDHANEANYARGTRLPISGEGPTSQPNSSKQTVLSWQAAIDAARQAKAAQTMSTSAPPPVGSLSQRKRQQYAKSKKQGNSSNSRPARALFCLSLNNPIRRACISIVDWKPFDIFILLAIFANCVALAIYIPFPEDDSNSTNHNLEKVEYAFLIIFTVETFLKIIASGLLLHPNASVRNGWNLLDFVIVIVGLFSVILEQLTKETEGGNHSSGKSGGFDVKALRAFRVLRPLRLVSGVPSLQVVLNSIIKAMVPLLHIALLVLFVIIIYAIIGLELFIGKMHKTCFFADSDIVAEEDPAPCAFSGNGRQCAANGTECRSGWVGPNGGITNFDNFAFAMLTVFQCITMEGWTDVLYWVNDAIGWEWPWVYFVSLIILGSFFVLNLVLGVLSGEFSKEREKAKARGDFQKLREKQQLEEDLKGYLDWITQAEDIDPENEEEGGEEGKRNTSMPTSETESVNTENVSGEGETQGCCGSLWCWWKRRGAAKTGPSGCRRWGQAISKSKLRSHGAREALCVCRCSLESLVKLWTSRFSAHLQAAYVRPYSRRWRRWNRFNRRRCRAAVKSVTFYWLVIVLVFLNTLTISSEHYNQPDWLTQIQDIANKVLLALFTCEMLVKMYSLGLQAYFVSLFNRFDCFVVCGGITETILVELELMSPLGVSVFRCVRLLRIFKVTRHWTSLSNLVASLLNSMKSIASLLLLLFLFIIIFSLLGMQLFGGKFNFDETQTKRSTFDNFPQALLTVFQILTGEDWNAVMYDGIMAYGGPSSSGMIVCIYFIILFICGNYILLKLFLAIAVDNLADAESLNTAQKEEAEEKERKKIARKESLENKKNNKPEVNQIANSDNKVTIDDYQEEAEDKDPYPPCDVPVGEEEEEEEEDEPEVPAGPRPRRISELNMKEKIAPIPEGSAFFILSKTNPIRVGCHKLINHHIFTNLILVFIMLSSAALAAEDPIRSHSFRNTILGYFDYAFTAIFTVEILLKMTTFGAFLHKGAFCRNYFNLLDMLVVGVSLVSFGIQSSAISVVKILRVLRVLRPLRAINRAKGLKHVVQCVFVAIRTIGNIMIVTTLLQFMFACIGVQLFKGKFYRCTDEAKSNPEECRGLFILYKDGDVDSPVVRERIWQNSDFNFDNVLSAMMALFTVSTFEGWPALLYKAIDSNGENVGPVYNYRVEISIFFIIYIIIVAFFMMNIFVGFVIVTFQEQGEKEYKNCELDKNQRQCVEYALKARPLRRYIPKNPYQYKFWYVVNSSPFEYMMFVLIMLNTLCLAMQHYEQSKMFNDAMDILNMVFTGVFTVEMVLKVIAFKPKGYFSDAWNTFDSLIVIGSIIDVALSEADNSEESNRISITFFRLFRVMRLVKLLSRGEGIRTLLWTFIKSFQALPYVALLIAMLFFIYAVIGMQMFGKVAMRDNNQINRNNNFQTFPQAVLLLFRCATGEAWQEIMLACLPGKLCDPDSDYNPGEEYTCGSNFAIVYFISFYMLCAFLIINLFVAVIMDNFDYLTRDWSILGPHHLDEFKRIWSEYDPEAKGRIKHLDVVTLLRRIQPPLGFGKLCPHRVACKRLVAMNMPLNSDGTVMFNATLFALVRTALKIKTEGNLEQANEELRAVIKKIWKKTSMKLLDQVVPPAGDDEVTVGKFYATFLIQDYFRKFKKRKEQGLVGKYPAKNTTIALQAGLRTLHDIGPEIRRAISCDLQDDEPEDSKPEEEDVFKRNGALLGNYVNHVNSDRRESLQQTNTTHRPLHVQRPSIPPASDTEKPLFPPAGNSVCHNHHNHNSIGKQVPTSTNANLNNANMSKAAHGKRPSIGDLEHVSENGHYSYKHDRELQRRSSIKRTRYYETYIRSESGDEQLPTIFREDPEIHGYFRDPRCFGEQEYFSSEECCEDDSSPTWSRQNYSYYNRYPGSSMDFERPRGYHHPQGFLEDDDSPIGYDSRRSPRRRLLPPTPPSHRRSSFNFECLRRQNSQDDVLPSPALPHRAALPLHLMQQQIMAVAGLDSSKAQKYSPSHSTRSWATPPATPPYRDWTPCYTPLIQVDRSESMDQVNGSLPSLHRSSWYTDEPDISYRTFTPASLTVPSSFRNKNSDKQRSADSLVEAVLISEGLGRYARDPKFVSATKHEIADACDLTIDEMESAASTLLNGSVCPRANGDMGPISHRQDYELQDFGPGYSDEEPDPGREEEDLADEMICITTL
Sequence of Voltage-dependent L-type calcium channel subunit alpha-1D (Rattus norvegicus) (P27732 whole entry, the tested form may be a part): as the sequence (P27732 whole entry) above

Row | SMILES | inhibition [4] [%] | Selectivity ratio [5] | inhibition at 0.2 µM [6] [%] | IC50 [7] [nM] | IC50 [8] [nM] | other results
1 | COC(=O)C1=C(C)NC(C)=C(C(=O)OC)C1c1ccccc1[N+](=O)[O-] [NIFEDIPINE] | – | – | – | – | – | Selectivity ratio [1]: 0.67; inhibition [2]: 46%; inhibition at 0.1 µM [3]: 69%
2 | CCOC(=O)C1=C(C)NC(C)=C(C(=O)OCC)C1c1ccsc1 | 50 | 0.93 | 54 | – | – | –
3 | CCOC(=O)C1=C(C(F)(F)F)NC(C(F)(F)F)=C(C(=O)OCC)C1c1cccc(C(F)(F)F)c1 | 67 | 1.1 | 61 | – | – | –
4 | COC(=O)C1=C(C)NC(C)=C(C(=O)OC(C)(C)C)C1c1cccc([N+](=O)[O-])c1 (configuration not stated) [MEBUDIPINE] | 85 | 0.93 | 91 | – | – | –
5 | CCOC(=O)C1=C(C)NC(C)=C(C(=O)OCC)C1c1cccc(Cl)c1 | – | – | – | – | – | Selectivity ratio [1]: 1.02; inhibition [2]: 59%; inhibition at 0.1 µM [3]: 58%
6 | CCOC(=O)C1=C(C)NC(C)=C(C(=O)OCC)C1c1ccccc1I | 95 | 0.99 | 96 | – | – | –
7 | CCOC(=O)C1=C(C)NC(C)=C(C(=O)OCC)C1c1cc([N+](=O)[O-])ccc1Cl | 89 | 0.92 | 97 | – | – | –
8 | CCOC(=O)C1=C(C)NC(C)=C(C(=O)OCC)C1c1cc(Br)cc(Br)c1 | 72 | 0.98 | 74 | – | – | –
9 | CCOC(=O)C1=C(C)NC(CC)=C(C(=O)OCC)C1c1cccc([N+](=O)[O-])c1 (configuration not stated) | 88 | 0.95 | 93 | – | – | –
10 | CC1=C(C(=O)OCC(C)C)C(c2cccc([N+](=O)[O-])c2)C(C(=O)OCC(C)C)=C(C)N1 | 59 | 1.14 | 52 | – | – | –
11 | CCOC(=O)C1=C(C)NC(C)=C(C(=O)OCC)C1c1ccc2ccccc2c1 | 12 | 0.75 | 16 | – | – | –
12 | CCOC(=O)C1=C(CC)NC(C)=C(C(=O)OC)C1c1cccc([N+](=O)[O-])c1 (configuration not stated) | – | – | – | – | – | Selectivity ratio [1]: 0.72; inhibition [2]: 55%; inhibition at 0.1 µM [3]: 76%
13 | COC(=O)C1=C(C)NC(C)=C(C(=O)OCC(C)C)C1c1cccc([N+](=O)[O-])c1 (configuration not stated) | 90 | 0.96 | 94 | – | – | –
14 | CCOC(=O)C1=C(C(F)(F)F)NC(C(F)(F)F)=C(C(=O)OCC)C1c1cccc([N+](=O)[O-])c1 | 38 | 1.11 | 34 | – | – | –
15 | CCOC(=O)C1=C(C)NC(C)=C(C(=O)OCC)C1c1cccc(F)c1 | – | – | – | – | – | Selectivity ratio [1]: 0.75; inhibition [2]: 48%; inhibition at 0.1 µM [3]: 64%
16 | CCCC1=C(C(=O)OCC)C(c2cccc([N+](=O)[O-])c2)C(C(=O)OCC)=C(CCC)N1 | – | – | – | – | – | Selectivity ratio [1]: 1.07; inhibition [2]: 27%; inhibition at 0.1 µM [3]: 25%
17 | CCOC(=O)C1=C(C)NC(C)=C(C(=O)OCC)C1c1cc(C(F)(F)F)cc(C(F)(F)F)c1 | 38 | 1 | 38 | – | – | –
18 | CCOC(=O)C1=C(C)NC(C)=C(C(=O)OCC)C1c1ccccc1 | – | – | – | – | – | Selectivity ratio [1]: 0.85; inhibition [2]: 41%; inhibition at 0.1 µM [3]: 48%
19 | CCOC(=O)C1=C(C)NC(C)=C(C(=O)OCC)C1C1CCCCC1 | 21 | 0.81 | 26 | – | – | –
20 | CCOC(=O)C1=C(CC)NC(CC)=C(C(=O)OCC)C1c1cccc([N+](=O)[O-])c1 | – | – | – | – | – | Selectivity ratio [1]: 0.71; inhibition [2]: 37%; inhibition at 0.1 µM [3]: 52%
21 | CCOC(=O)C1=C(C)N=C(C)/C(=C(/O)OCC)C1c1ccncc1 (configuration not stated) | 15 | 0.56 | 27 | – | – | –
22 | CCCC1C(C(=O)OCC)=C(C)NC(C)=C1C(=O)OCC | 36 | 0.86 | 42 | – | – | –
23 | CCOC(=O)C1=C(C)NC(C)=C(C(=O)OCC)C1c1csc2ccccc12 | 57 | 0.7 | 80 | – | – | –
24 | CC1=C(C(=O)OC(C)(C)C)C(c2cccc([N+](=O)[O-])c2)C(C(=O)OC(C)(C)C)=C(C)N1 | – | – | – | – | – | Selectivity ratio [1]: 0.69; inhibition [2]: 22%; inhibition at 0.1 µM [3]: 32%
25 | CCOC(=O)C1=C(C)N=C(C)/C(=C(/O)OCC)C1c1cccs1 (configuration not stated) | 57 | 0.87 | 65 | – | – | –

Row | SMILES | inhibition [4] [%] | Selectivity ratio [5] | inhibition at 0.2 µM [6] [%] | IC50 [7] [nM] | IC50 [8] [nM] | other results
26 | CC1=C(C(=O)OC(C)C)C(c2cccc([N+](=O)[O-])c2)C(C(=O)OC(C)C)=C(C)N1 | 66 | 0.86 | 77 | – | – | –
27 | CCOC(=O)C1=C(C)NC(C)=C(C(=O)OCC)C1c1ccc(Cl)c([N+](=O)[O-])c1 | 66 | 0.77 | 86 | – | – | –
28 | COC(=O)C1=C(C)N=C(C)/C(=C(/O)OC)C1(C)c1ccccc1 (configuration not stated) | – | – | – | 2310 | 1470 | –
29 | COC(=O)C1=C(C)NC(C)=C(C(=O)OC(C)C)C1c1cccc([N+](=O)[O-])c1 (configuration not stated) | 89 | 0.93 | 96 | – | – | –
30 | CCOC(=O)C1=C(C)NC(C)=C(C(=O)OCC)C1c1ccoc1 | 32 | 0.57 | 56 | – | – | –
31 | CCOC(=O)C1=C(C)NC(C)=C(C(=O)OC=O)C1c1cccc([N+](=O)[O-])c1 (configuration not stated) | – | – | – | 13900 | 33300 | –
32 | CCOC(=O)C1=C(C)NC(C)=C(C(=O)OCC)C1c1cccc(Br)c1 | – | – | – | – | – | Selectivity ratio [1]: 0.98; inhibition [2]: 80%; inhibition at 0.1 µM [3]: 82%
33 | C=C(C)C(=O)OCCOC(=O)C1=C(C)NC(C)=C(C(=O)OCC)C1c1cccc([N+](=O)[O-])c1 (configuration not stated) | – | – | – | 10 | 10 | –
34 | COC(=O)C1=C(C)NC(C)=C(C(=O)OC)C1c1ccccc1SC | – | – | – | 35 | 8 | –
35 | CCOC(=O)C1=C(C)NC(CN2CCN(c3ccccc3)CC2)=C(C(=O)OCC)C1c1cccc([N+](=O)[O-])c1 (configuration not stated) | – | – | – | 610 | 630 | –
36 | CCOC(=O)C1=C(C)NC(CO)=C(C(=O)OCC)C1c1cccc([N+](=O)[O-])c1 (configuration not stated) | – | – | – | 45 | 49 | –
37 | CCOC(=O)C1=C(C)NC(C)=C(C(=O)OCC)C1c1cccc(F)c1F | – | – | – | 10 | 15 | –
38 | CCOC(=O)C1=C(C)NC(C(OCC)OCC)=C(C(=O)OCC)C1c1cccc([N+](=O)[O-])c1 (configuration not stated) | – | – | – | 615 | 460 | –
39 | COC(=O)C1=C(C)NC(C)=C(C(=O)OCc2ccc(-c3ccccc3)cc2)C1c1cccc([N+](=O)[O-])c1 (configuration not stated) | – | – | – | 74 | 69 | –
40 | CCOC(=O)C1=C(C)NC(C)=C(C(=O)OCC)C1c1ccc(F)cc1F | – | – | – | 58 | 20 | –
41 | CCOC(=O)C1=C(C)NC(C)=C(C(=O)OC)C1c1cccc([N+](=O)[O-])c1 (configuration not stated) [NITRENDIPINE] | – | – | – | – | – | Selectivity ratio [1]: 0.55; inhibition [2]: 34%; inhibition at 0.1 µM [3]: 62%
42 | COC(=O)C1=C(C)NC(C)=C(C(=O)OCCc2ccc(Cl)cc2)C1c1cccc([N+](=O)[O-])c1 (configuration not stated) | – | – | – | 39 | 8 | –
43 | COC(=O)C1=C(C)NC(C)=C(C(=O)OCc2ccccc2)C1c1cccc([N+](=O)[O-])c1 (configuration not stated) | – | – | – | 15 | 25 | –
44 | CCOC(=O)C1=C(C)NC(C)=C(C(=O)OCC)C1c1ccccc1-c1ccccc1 | 65 | 0.89 | 73 | – | – | –
45 | COC(=O)C1=C(C)NC(C)=C(C(=O)OCC23CC4CC(C)(CC(C)(C4)C2)C3)C1c1cccc([N+](=O)[O-])c1 (configuration not stated) | – | – | – | 5070 | 685 | –
46 | COC(=O)C1=C(C)NC(C)=C(C(=O)OC2Cc3ccccc3C2)C1c1cccc([N+](=O)[O-])c1 (configuration not stated) | – | – | – | 43 | 72 | –
47 | COC(=O)C1=C(C)NC(C)=C(C(=O)OCCCCc2ccccc2)C1c1cccc([N+](=O)[O-])c1 (configuration not stated) | – | – | – | 38 | 10 | –
48 | C=C(C)CCOC(=O)C1=C(C)NC(C)=C(C(=O)OC)C1c1cccc([N+](=O)[O-])c1 (configuration not stated) | – | – | – | 47 | 23 | –
49 | COC(=O)C1=C(C)NC(C)=C(C(=O)OCc2ccco2)C1c1cccc([N+](=O)[O-])c1 (configuration not stated) | – | – | – | 15 | 20 | –
50 | CCOC(=O)C1=C(C)NC(COC(C)=O)=C(C(=O)OCC)C1c1cccc([N+](=O)[O-])c1 (configuration not stated) | – | – | – | 37 | 10 | –
